≈ marks a conversion by molar mass, not a printed value. Where “and” joins values, the source holds several entries; their conditions need not be identical. Identical values can stand only once. Where no end group is shown, it is not given here.
How the values were obtained:
[1] = system: S. aureus (29213); assay: microbe, parasite or virus in culture; assay type: cell-based, Staphylococcus aureus; conditions: for Antimicrobial activity (MIC): 29213, 20 h
[2] = system: S aureus (25923); assay: microbe, parasite or virus in culture; assay type: cell-based, Staphylococcus aureus; conditions: for Antimicrobial activity (MIC): 25923, 20 h
[3] = system: S. Epidermidis (35984); assay: microbe, parasite or virus in culture; assay type: cell-based; conditions: for Antimicrobial activity (MIC): 35984, 20 h
[4] = in vitro; assay type: cell-based; conditions: human
[5] = system: human lung carcinoma A549 cells; assay: Kinetics of peptide-induced cell membrane damage, LIVE/DEAD kit; assay type: cell-based; conditions: LIVE/DEAD dye staining, 120 minutes of incubation
Procedure, shortened: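 A549 cells (freshly trypsinized) seeded at 2 × 10⁴ cells/well in collagen-coated glass chambers, grown overnight in F12K/10% FBS at 37 °C, 5% CO₂. Cells were PBS-washed three times and stained with LIVE/DEAD for 15 min. Test compound was added at a final 10 µM, and confocal images were taken over time (ex 488 nm; em 505–530 nm live, 560 nm dead). Membrane integrity was taken as % green of total green+red pixels.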

[6] = Peptide aggregation; assay type: physicochemical
[7] = system: Staphylococcus aureus (ATCC 25923); assay: Co-culture of bacteria and mammalian cells: effect on bacteria; assay type: cell-based; conditions: A549 monolayer + S. aureus (25923), 20 µM peptide, 6 hours
[8] = in vitro; assay type: in vitro ADME
[9] = Staphylococcus aureus, 20 h, read-out: Antimicrobial activity (MIC)

`CC1(C)S[C@@H]2[C@H](NC(=O)Cc3ccccc3)C(=O)N2[C@H]1C(=O)O` [Penicillin G] gave an MIC [1, 9] of 16 µg/mL (≈ 47.8 µM), an MIC [2, 9] of 1 µg/mL (≈ 2.99 µM) and an MIC ([3]; Staphylococcus epidermidis, 20 h, read-out: Antimicrobial activity (MIC)) of 4 µg/mL (≈ 12 µM).

With FLGALFKALSKLL [PTP-7] the IC50 at 2 h [4] was 9 µM, the “Antimicrobial activity (MIC)” value [1] was 8 µg/mL and the “Antimicrobial activity (MIC)” value [2] was 4 µg/mL. The “Antimicrobial activity (MIC)” value [3] was 8 µg/mL.

For FLGALFRALSRLL [CL-1], the Cell lysis reached [5] was less than 100%, the “Size of peptide aggregates (Nanosizer)” value ([6]; PBS pH 7.4, 37 °C, long (> 4–6 hours / overnight) incubation, Zeta nanosizer) was > 2.0 µm and 2.5 µm and the “Aggregate formation at acidic pH (in words)” value ([6]; acidic pH, even very high peptide concentrations and long incubation) was “unable to form aggregates at acidic pH”. The “Fraction of peptide in solution existing as aggregates” value ([6]; after overnight incubation, PBS pH 7.4, DLS and congo red) was 90–95% and ~95%, the “Time for aggregates to dissolve completely at pH 5.5” value ([6]; solution pH adjusted from physiological pH to pH=5.5 with HCl) was less than 30 minutes and the “Antimicrobial activity (MIC)” value [1] was 8 µg/mL. For the same compound, the “Effect on S. aureus in co-culture (in words)” value [7] was “only S. aureus were selectively killed”, the “Antimicrobial activity (MIC)” value [2] was 8 µg/mL and the “Antimicrobial activity (MIC)” value [3] was 4 µg/mL. For the same compound, the “estimated half-life in human sera” value [8] was 8 to 9 h and the remaining at 5 h, 10 µM ([8]; human, serum) was greater than 95%.

— publication PMC4203308 (Biomacromolecules, 2013)
